Published values collected from several papers.
Lines come from different studies, so protocols differ.
Read-out: cell growth or viability

Structure (SMILES) | cell line | test | conditions | endpoint | value
OCc1ccc(-c2nn(Cc3cccc(Cl)c3)c3ccccc23)o1 | RBE | ATP luminescence | 46 µM, 72 h | inhibition | 75%
O=C(CCCCCCC(=O)Nc1ccccc1)NO | HBL1 | ATP luminescence | 0.1 µM, 5 days | viability | 132%
Cc1n[nH]c2ccc3nc(-c4ccc(C(=O)N(C)CCN(C)C)cc4)c4c(c3c12)CCCCC4 | MV4-11 | resazurin | 72 h | GI50 | 522 nM
NCCC(=O)Nc1ccccc1/N=c1\cc(-c2ccc3c(c2)OCCO3)oc2cc(F)ccc12 | MDA-MB-468 | CCK-8 | 1 µM | inhibition | 31.2%
COc1ncccc1Cn1nc(-c2ccc(CO)o2)c2ccccc21 | RBE | ATP luminescence | – | IC50 | 0.229 µM
O=C(NCCN1CCCC1)c1ccc(-c2nc3ccc4[nH]ncc4c3c3c2CCCC3)cc1 | MV4-11 | resazurin | 72 h | GI50 | 366 nM
COc1ccc2/c(=N/c3ccccc3NC(=O)N3CCOCC3)cc(-c3ccc4c(c3)OCCO4)oc2c1 | MDA-MB-468 | CCK-8 | 1 µM | inhibition | 18.7%
O=C(NCCCN1CCOCC1)c1ccc(-c2nc3ccc4[nH]ncc4c3c3c2CCCC3)cc1 | MV4-11 | resazurin | 72 h | GI50 | 413 nM
NCC(=O)Nc1ccccc1/N=c1\cc(-c2ccc3c(c2)OCO3)oc2ccccc12 | MDA-MB-468 | CCK-8 | 1 µM | inhibition | 3.86%
COCCNC(=O)c1ccc(-c2nc3ccc4[nH]ncc4c3c3c2CCCC3)cc1 | MV4-11 | resazurin | 72 h | GI50 | 400 nM
OCc1ccc(-c2nn(Cc3ccncc3)c3cccnc23)o1 | RBE | ATP luminescence | – | IC50 | 8.71 µM
Cc1n[nH]c2ccc3nc(-c4ccc(C(=O)NCCN(C)C)cc4)c4c(c3c12)CCC(F)(F)C4 | MV4-11 | resazurin | 72 h | GI50 | 132 nM
COc1ccc2/c(=N/c3ccccc3NC(=O)[C@H](C)N)cc(-c3ccc4c(c3)OCCO4)oc2c1 | MDA-MB-468 | CCK-8 | 1 µM | inhibition | 13.4%
Cc1ccc(-c2nn(Cc3ccccc3)c3ccccc23)o1 | RBE | ATP luminescence | 46 µM, 72 h | inhibition | 59%
CC(C)(C)[C@H](N)C(=O)Nc1ccccc1/N=c1\cc(-c2ccc3c(c2)OCCO3)oc2cc(F)ccc12 | MDA-MB-468 | CCK-8 | 1 µM | inhibition | -0.62%
NC(=O)c1ccc(-c2nc3ccc4[nH]ncc4c3c3c2CCCC3)cc1 | MV4-11 | resazurin | 72 h | GI50 | 57 nM
O=C(OCc1ccccc1)n1nc(-c2ccc(CO)o2)c2ccccc21 | RBE | ATP luminescence | 46 µM, 72 h | inhibition | 55%
N[C@@H](CO)C(=O)Nc1ccccc1/N=c1\cc(-c2ccc3c(c2)OCO3)oc2ccccc12 | MDA-MB-468 | CCK-8 | 1 µM | inhibition | 7.66%
O=C(NO)c1ccc(CC(=O)N(CCO)c2ccccc2)cc1 | HBL1 | ATP luminescence | 0.5 µM, 5 days | viability | 117%
OCc1ccc(-c2nn(Cc3ccccc3F)c3ccccc23)o1 | RBE | ATP luminescence | 46 µM, 72 h | inhibition | 68%
